# In ChEMBL document CHEMBL5715950, “Characterization of molecular and cellular functions of the cyclin-dependent kinase CDK9 using a novel specific inhibitor” (Br J Pharmacol, 2014):
# The source made the active and inactive calls. The calls are words filed in the database; no cut-off is given here.
# How the values were obtained:
# [1] = target: Cyclin-dependent kinase 9 (Homo sapiens) (UniProt P50750); experiment: Inhibition of CDK9 in human A549 cells assessed as downregulation of RPL3 mRNA expression at 1 to 10 uM incubated for 90 mins by RT-qPCR analysis relative to control; assay type: cell-based; conditions: dose 1-10 µM
# Sequence of Cyclin-dependent kinase 9 (Homo sapiens) (P50750 whole entry, the tested form may be a part): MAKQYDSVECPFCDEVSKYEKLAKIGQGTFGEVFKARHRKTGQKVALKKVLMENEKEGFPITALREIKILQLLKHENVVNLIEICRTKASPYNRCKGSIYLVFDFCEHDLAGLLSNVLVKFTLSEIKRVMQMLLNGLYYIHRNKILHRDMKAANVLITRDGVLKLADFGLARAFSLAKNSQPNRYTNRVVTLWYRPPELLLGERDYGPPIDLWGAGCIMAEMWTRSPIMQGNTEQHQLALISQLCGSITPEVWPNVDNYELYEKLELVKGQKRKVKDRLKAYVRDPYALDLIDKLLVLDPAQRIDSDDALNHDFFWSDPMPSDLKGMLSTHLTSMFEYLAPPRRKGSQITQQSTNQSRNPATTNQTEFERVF
# [2] = target: Cyclin-dependent kinase 9 (Homo sapiens) (UniProt P50750); experiment: Inhibition of CDK9 in human A549 cells assessed as downregulation of GAPDH mRNA expression at 1 to 10 uM incubated for 90 mins by RT-qPCR analysis relative to control; assay type: cell-based; conditions: dose 1-10 µM
# [3] = target: T1, CDK7/Cyclin H/MNAT1 (Homo sapiens, UniProt P50613); experiment: Displacement of kinase tracer 236 from CDK7/Cyclin H/MAT1 (unknown origin) assessed as dissociation constant incubated for 1 hr by LanthScreen Eu kinase binding assay; assay type: protein-complex assay
# T1 sequence (P51946 whole entry): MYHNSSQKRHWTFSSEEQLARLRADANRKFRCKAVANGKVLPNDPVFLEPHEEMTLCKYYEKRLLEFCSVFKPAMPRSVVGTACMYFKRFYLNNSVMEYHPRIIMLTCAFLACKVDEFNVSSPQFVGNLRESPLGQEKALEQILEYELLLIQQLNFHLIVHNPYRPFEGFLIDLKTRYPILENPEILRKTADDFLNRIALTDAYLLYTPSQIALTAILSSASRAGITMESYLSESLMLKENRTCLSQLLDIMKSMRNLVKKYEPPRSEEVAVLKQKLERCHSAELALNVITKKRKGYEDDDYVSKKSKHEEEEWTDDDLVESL
# T1 sequence (P50613 whole entry): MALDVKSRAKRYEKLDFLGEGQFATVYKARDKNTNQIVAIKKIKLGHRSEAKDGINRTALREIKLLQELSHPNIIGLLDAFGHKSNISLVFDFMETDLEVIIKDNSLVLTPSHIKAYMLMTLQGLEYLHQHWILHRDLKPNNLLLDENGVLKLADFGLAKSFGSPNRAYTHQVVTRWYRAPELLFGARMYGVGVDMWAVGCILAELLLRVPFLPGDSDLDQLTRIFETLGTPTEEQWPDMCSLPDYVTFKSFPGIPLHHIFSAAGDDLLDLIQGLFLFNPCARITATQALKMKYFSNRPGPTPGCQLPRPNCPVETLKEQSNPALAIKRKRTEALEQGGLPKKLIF
# T1 sequence (P51948 whole entry, further chain): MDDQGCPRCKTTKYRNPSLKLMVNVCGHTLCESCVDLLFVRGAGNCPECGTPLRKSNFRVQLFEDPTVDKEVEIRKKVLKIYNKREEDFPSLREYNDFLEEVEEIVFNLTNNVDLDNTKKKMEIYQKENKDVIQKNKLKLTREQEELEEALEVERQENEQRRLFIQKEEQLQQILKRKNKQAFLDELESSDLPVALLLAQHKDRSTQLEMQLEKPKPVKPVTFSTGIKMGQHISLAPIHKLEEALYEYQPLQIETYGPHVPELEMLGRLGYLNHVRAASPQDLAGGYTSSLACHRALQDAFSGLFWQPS
# [4] = target: T2, Mitogen-activated protein kinase kinase kinase kinase 4 (Homo sapiens, UniProt O95819); experiment: Inhibition of MAP4K4 (unknown origin) incubated for 120 mins in presence of 33P-ATP by radiometric kinase assay
# Target sequence in this assay (O95819 whole entry): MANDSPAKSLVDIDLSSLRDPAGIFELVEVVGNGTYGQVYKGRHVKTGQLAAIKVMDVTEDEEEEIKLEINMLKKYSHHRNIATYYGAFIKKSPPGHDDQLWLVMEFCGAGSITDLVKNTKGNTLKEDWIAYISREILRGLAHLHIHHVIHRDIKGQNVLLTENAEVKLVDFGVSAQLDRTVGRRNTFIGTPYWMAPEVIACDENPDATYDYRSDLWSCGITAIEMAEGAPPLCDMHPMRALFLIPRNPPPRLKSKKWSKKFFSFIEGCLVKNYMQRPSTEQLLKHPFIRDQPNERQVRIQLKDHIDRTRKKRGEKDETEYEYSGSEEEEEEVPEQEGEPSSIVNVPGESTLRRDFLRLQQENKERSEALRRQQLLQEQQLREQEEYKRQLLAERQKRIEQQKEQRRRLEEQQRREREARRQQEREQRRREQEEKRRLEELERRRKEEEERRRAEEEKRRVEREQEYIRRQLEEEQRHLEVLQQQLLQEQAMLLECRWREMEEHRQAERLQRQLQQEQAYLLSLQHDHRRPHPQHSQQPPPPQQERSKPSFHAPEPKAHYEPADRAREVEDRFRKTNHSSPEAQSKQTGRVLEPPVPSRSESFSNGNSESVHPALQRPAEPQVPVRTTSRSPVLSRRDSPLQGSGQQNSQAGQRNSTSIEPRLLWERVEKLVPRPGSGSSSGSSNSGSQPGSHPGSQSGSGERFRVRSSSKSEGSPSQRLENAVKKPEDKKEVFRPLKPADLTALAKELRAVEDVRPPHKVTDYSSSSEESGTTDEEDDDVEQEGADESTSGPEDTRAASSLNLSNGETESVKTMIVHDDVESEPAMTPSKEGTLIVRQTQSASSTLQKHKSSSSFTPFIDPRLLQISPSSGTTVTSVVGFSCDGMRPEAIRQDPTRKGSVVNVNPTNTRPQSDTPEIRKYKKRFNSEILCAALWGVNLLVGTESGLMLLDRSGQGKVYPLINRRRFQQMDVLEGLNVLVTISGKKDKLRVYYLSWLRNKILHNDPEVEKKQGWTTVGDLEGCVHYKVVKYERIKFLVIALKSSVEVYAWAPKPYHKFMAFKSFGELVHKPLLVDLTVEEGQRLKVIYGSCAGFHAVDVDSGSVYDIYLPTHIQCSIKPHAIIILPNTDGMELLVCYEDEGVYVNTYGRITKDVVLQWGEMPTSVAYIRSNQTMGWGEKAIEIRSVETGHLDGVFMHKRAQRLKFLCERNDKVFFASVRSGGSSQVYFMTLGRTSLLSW
# [5] = target: Glycogen synthase kinase-3 alpha (Homo sapiens, UniProt P49840); experiment: Inhibition of GSK3A (unknown origin) assessed as residual activity at 10 uM incubated for 120 mins in presence of 33P-ATP by radiometric kinase assay relative to control
# Sequence of Glycogen synthase kinase-3 alpha (P49840 2-483 limits assumed): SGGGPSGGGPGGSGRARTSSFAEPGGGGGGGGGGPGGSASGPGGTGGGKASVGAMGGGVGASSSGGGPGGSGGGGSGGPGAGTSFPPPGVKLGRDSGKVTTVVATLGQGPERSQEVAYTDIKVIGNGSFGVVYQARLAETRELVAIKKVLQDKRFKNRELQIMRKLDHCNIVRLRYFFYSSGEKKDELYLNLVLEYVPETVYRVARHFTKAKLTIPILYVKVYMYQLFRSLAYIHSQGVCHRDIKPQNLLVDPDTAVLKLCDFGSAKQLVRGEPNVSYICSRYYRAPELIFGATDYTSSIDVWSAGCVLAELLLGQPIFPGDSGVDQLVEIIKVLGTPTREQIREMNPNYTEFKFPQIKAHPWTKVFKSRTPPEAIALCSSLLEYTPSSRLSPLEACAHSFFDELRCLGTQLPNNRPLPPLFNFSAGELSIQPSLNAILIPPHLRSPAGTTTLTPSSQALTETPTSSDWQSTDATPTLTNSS
# [6] = target: Cyclin-dependent kinase 9 (Mus musculus) (UniProt Q99J95); experiment: Inhibition of CDK9 in mouse Embryonic stem cell assessed as downregulation of MYC mRNA expression at 2.5 to 40 uM incubated for 90 mins by RT-qPCR analysis relative to control; assay type: cell-based; conditions: dose 2.5-40 µM
# Sequence of Cyclin-dependent kinase 9 (Mus musculus) (Q99J95 whole entry, the tested form may be a part): as the sequence (P50750 whole entry, the tested form may be a part) above, with S17T, R37K, K40Q, N258K, Y262F counted along it
# [7] = Inhibition of transcription in human HEK293T cells nuclear extract fused with Gal4-VP16 at 4 uM in presence of ATP by phosphorimaging analysis; assay type: functional; conditions: HEK-293T
# Method in brief: (§1)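 In vitro transcription from the adenovirus core promoter (Gal-ML, 380 bp G-free cassette), soluble or bead-immobilised template, using HEK293T nuclear extract supplemented with recombinant Gal4-VP16. ATP 60 μM (low), 100 μM, or 500 μM (high); magnesium varied in one series. Transcripts quantified by phosphorimaging.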
# [8] = test system: HeLa; experiment: Inhibition of RNA synthesis in human HeLa cells stably transfected with luciferase reporter gene at 2 uM incubated for 30 mins followed by doxycycline addition and measured after 60 mins by RT-qPCR analysis relative to control; assay type: functional; conditions: 1.5 h, time 90 min
# Method in brief: (§2)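 Stably transfected HeLa cells carrying a tetracycline-inducible luciferase reporter: inhibitor or DMSO for 30 min, then 1 μg/mL doxycycline for 60 min. De novo reporter transcripts measured by RT-qPCR.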
# [9] = target: T1, CDK7/Cyclin H/MNAT1; experiment: Inhibition of CDK7/Cyclin H/MAT1 (unknown origin) using ULight MBP peptide as substrate in presence of ATP incubated for 1 hr by FRET based LANCE Ultra KinaSelect screen assay; assay type: protein-complex assay
# [10] = target: Cyclin-dependent kinase 9 (Homo sapiens) (UniProt P50750); experiment: Inhibition of CDK9 in human A549 cells assessed as downregulation of PLK2 mRNA expression at 2 to 6 uM incubated for 90 mins by RT-qPCR analysis relative to control; assay type: cell-based; conditions: dose 2-6 µM
# [11] = Selectivity ratio of IC50 for inhibition of CDK9/Cyclin T1 (unknown origin) to IC50 for inhibition of CDK7/Cyclin H/MAT1 (unknown origin)
# [12] = Transcription level in human HCT-116 cells nuclear extract fused with Gal4-VP16 at 10 uM in presence of ATP by phosphorimaging analysis relative to control
# [13] = target: Cyclin-dependent kinase 9 (Homo sapiens) (UniProt P50750); experiment: Inhibition of CDK9 in human A549 cells assessed as downregulation of p21 mRNA expression at 2 to 6 uM incubated for 90 mins by RT-qPCR analysis relative to control; assay type: cell-based; conditions: dose 2-6 µM
# [14] = target: Cyclin-dependent kinase 9 (Homo sapiens) (UniProt P50750); experiment: Inhibition of CDK9 in human HeLa cells assessed as upregulation of serine 7 phosphorylation at 10 uM incubated for 1 hr by chromatin immunoprecipitation assay; assay type: cell-based
# [15] = Transcription level in human HeLa cells nuclear extract fused with Gal4-VP16 at 10 uM in presence of ATP by phosphorimaging analysis relative to control
# [16] = target: Cyclin-dependent kinase 9 (Homo sapiens) (UniProt P50750); experiment: Inhibition of CDK9 in human HeLa cells assessed as upregulation of serine 5 phosphorylation at 10 uM incubated for 1 hr by chromatin immunoprecipitation assay; assay type: cell-based
# [17] = Selectivity ratio of IC50 for inhibition of CDK9/Cyclin T1 (unknown origin) to IC50 for inhibition of CDK1/Cyclin B1 (unknown origin)
# [18] = test system: HeLa; experiment: Inhibition of RNA synthesis in human HeLa cells stably transfected with luciferase reporter gene at 10 uM incubated for 30 mins followed by doxycycline addition and measured after 60 mins by RT-qPCR analysis relative to control; assay type: functional; conditions: 1.5 h, time 90 min; method in brief: as §2
# [19] = Selectivity ratio of IC50 for inhibition of CDK9/Cyclin T1 (unknown origin) to IC50 for inhibition of CDK2/Cyclin A (unknown origin)
# [20] = test system: A549; experiment: Induction of apoptosis in human A549 cells at 15 uM incubated for 24 hrs by Annexin V-FITC/PI staining based flow cytometric analysis; assay type: functional, cell-based
# Method in brief: (§3)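 Cells grown at 37°C, 5% CO2 (A549, HeLa, MCF7 in DMEM high glucose; HCT116 in McCoy's 5A; THP1 and primary AML M4 apheresis blasts in RPMI1640), exposed to inhibitor or DMSO for 24 h. Apoptotic fraction by flow cytometry after annexin V-fluorescein/propidium iodide double staining. Means ± SD of three biological replicates; AML blasts from one patient, three technical replicates. Student's t-test versus DMSO/untreated.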
# [21] = target: T2, Mitogen-activated protein kinase kinase kinase kinase 4; experiment: Inhibition of MAP4K4 (unknown origin) assessed as residual activity at 10 uM incubated for 120 mins in presence of 33P-ATP by radiometric kinase assay relative to control
# Target sequence in this assay (O95819 2-1239 limits assumed): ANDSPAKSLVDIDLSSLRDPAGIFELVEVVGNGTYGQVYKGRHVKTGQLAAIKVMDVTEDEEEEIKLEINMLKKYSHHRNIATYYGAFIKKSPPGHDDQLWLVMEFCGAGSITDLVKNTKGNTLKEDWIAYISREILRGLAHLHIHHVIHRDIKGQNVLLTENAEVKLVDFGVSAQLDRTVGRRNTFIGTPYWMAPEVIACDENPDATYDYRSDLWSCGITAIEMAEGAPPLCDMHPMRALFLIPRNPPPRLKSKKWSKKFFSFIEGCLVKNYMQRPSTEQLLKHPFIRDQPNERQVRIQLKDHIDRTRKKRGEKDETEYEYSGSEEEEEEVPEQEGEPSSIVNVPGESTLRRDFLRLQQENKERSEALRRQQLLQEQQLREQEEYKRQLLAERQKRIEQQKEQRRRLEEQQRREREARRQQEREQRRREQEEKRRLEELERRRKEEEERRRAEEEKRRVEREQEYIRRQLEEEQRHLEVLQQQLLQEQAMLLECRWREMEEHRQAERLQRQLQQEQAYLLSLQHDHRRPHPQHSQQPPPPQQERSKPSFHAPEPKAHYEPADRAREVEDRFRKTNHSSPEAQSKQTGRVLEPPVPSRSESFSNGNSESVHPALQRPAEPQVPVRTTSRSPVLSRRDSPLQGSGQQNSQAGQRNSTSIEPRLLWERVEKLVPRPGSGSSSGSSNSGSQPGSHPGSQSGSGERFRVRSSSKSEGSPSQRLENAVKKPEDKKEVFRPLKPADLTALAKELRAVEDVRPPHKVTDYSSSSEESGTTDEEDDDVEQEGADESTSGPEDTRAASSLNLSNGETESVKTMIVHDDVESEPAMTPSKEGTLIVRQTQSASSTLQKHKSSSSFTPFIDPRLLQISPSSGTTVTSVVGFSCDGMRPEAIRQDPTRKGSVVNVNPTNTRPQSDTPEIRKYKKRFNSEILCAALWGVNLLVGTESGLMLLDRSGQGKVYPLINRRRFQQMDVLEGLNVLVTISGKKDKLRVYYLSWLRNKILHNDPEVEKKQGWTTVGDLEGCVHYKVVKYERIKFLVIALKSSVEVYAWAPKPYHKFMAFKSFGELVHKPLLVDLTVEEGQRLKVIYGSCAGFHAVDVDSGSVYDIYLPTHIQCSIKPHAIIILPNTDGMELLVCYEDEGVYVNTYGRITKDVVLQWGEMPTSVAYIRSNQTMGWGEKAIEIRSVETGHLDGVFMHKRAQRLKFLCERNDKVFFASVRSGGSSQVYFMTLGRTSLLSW
# [22] = target: Cyclin-dependent kinase 9 (Homo sapiens) (UniProt P50750); experiment: Inhibition of CDK9 in human A549 cells assessed as downregulation of p21 mRNA expression at 1 to 10 uM incubated for 90 mins by RT-qPCR analysis relative to control; assay type: cell-based; conditions: dose 1-10 µM
# [23] = test system: HeLa; experiment: Inhibition of RNA synthesis in human HeLa cells stably transfected with luciferase reporter gene at 0.04 to 2 uM incubated for 30 mins followed by doxycycline addition and measured after 60 mins by RT-qPCR analysis; assay type: functional, cell-based; conditions: dose 0.04-2 µM, time 90.0 min; method in brief: as §2
# [24] = test system: p53HCT116; experiment: Induction of apoptosis in human p53HCT116 cells at 10 uM incubated for 24 hrs by Annexin V-FITC/PI staining based flow cytometric analysis; assay type: functional, cell-based; method in brief: as §3
# [25] = Displacement of kinase tracer 236 from CDK2/Cyclin A (unknown origin) assessed as dissociation constant incubated for 1 hr by LanthScreen Eu kinase binding assay; parameters: species or system Homo sapiens
# [26] = test system: HEK-293T; experiment: Inhibition of transcription in human HEK293T cells nuclear extract fused with Gal4-VP16 at 10 uM in presence of ATP and MgCl2 by phosphorimaging analysis; assay type: functional, subcellular; conditions: Nucleus; method in brief: as §1
# [27] = target: Cyclin-dependent kinase 9 (Homo sapiens) (UniProt P50750); experiment: Inhibition of CDK9 in human A549 cells assessed as downregulation of CCND1 mRNA expression at 2 to 6 uM incubated for 90 mins by RT-qPCR analysis relative to control; assay type: cell-based; conditions: dose 2-6 µM
structure (smiles),measurement,setting,value
COc1ccccc1-c1cc(Nc2cccc(NS(C)(=O)=O)c2)ncn1,inhibition,[1],50%
same,inhibition,[2],50%
same,Kd,[3],16 µM
same,IC50,[4],0.82 µM
same,Activity,[5],9.5%
same,inhibition,[6],Active
same,inhibition at 4 µM,[7],50%
same,inhibition at 2 µM,[8],50%
same,IC50,[9],> 10 µM
same,inhibition,[10],50%
same,Ratio IC50,[11],> 227
same,"level, % of control at 10 µM",[12],20%
same,inhibition,[13],50%
same,inhibition,[14],Active
same,"level, % of control at 10 µM",[15],20%
same,inhibition,[16],Active
same,Ratio IC50,[17],125
same,inhibition at 10 µM,[18],80%
same,Ratio IC50,[19],55
same,Activity,[20],Active
same,Activity,[21],17.5%
same,inhibition,[22],50%
same,inhibition,[23],Active
same,Activity,[24],Active
same,Kd,[25],1.01 µM
same,inhibition,[26],inactive
same,inhibition,[27],50%
